The source made the active and inactive calls. The calls are words filed in the database; no cut-off is given here.
Legend:
MDCK [1] = test: Cytotoxicity against MDCK cells expressing carbonic anhydrase 9 assessed as reduction in cell viability at 50 nM pretreated for 1 hr followed by 4 Gy irradiation under anoxic condition by Alamar blue assay; format: functional, cell-based; details: Canis lupus familiaris
Summary of the method: (§1)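 ATR inhibitor plus radiation: MDCK CAIX+/CAIX− cells were preconditioned 24 h under normoxia (21% O2) or anoxia (≤0.02% O2). Compound in 0.5% DMSO was added 1 h before X-irradiation, 2 Gy normoxic or 4 Gy anoxic. Total compound exposure was 72 h, then washout and 72 h normoxic regrowth. Readout was 2 h alamarBlue conversion, as relative viability.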

Carbonic anhydrase 12 = Carbonic anhydrase 12 (Homo sapiens, UniProt O43570); test: Binding affinity to recombinant human carbonic anhydrase 12 after 15 mins by stopped-flow CO2 hydration assay
Carbonic anhydrase 1 = Carbonic anhydrase 1 (Homo sapiens, UniProt P00915); test: Binding affinity to recombinant human carbonic anhydrase 1 after 15 mins by stopped-flow CO2 hydration assay
MDCK [2] = test: Cytotoxicity against carbonic anhydrase 9 knockdown MDCK cells assessed as reduction in cell viability at 50 nM pretreated for 1 hr followed by 2 Gy irradiation under normoxic condition by Alamar blue assay; format: cell-based, Canis lupus familiaris; details: dog, 0.05 µM; summary of the method: as §1
MDCK [3] = test: Cytotoxicity against carbonic anhydrase 9 knockdown MDCK cells assessed as reduction in cell viability at 50 nM pretreated for 72 hrs followed by 72 hrs incubation under normoxic condition by Alamar blue assay; format: cell-based, Canis lupus familiaris; details: dog, 0.05 µM
Summary of the method: (§2)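 ATR inhibitor without irradiation: MDCK CAIX+ or scrambled-control CAIX− cells were preconditioned 24 h at ≤0.02% O2 (anoxia) or 21% O2. Compound was added in 0.5% DMSO for 72 h, then washed off. Cells regrew 72 h under normoxia, followed by 2 h alamarBlue conversion. Viability is relative to control.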

MDCK [4] = test: Cytotoxicity against MDCK cells expressing carbonic anhydrase 9 assessed as reduction in cell viability at 50 nM pretreated for 1 hr followed by 2 Gy irradiation under normoxic condition by Alamar blue assay; format: functional, cell-based; details: Canis lupus familiaris; summary of the method: as §1
Carbonic anhydrase 2 = Carbonic anhydrase 2 (Homo sapiens, UniProt P00918); test: Binding affinity to recombinant human carbonic anhydrase 2 after 15 mins by stopped-flow CO2 hydration assay
MDCK [5] = test: Cytotoxicity against carbonic anhydrase 9 knockdown MDCK cells assessed as reduction in cell viability at 50 nM after 72 hrs under anoxic condition by Alamar blue assay; format: cell-based, Canis lupus familiaris; details: dog, 0.05 µM; summary of the method: as §2
MDCK [6] = test: Cytotoxicity against carbonic anhydrase 9 knockdown MDCK cells assessed as reduction in cell viability at 50 nM pretreated for 1 hr followed by 4 Gy irradiation under anoxic condition by Alamar blue assay; format: cell-based, Canis lupus familiaris; details: dog, 0.05 µM; summary of the method: as §1
MDCK [7] = test: Cytotoxicity against MDCK cells expressing carbonic anhydrase 9 assessed as reduction in cell viability at 50 nM pretreated for 72 hrs followed by 72 hrs incubation under normoxic condition by Alamar blue assay; format: functional, cell-based; details: Canis lupus familiaris; summary of the method: as §2
MDCK [8] = test: Cytotoxicity against MDCK cells expressing carbonic anhydrase 9 assessed as reduction in cell viability at 50 nM after 72 hrs under anoxic condition by Alamar blue assay; format: functional, cell-based; details: Canis lupus familiaris; summary of the method: as §2
Carbonic anhydrase 9 = Carbonic anhydrase 9 (Homo sapiens, UniProt Q16790); test: Binding affinity to recombinant human carbonic anhydrase 9 after 15 mins by stopped-flow CO2 hydration assay
HCT-116 [9] = test: Effect on mitochondrial respiration in carbonic anhydrase 9 knockdown human HCT116 cells assessed as reduction in oxygen consumption rate at 0.5 mM after 24 hrs under hypoxic condition […]; format: ADME, cell-based; details: hct-116, 24 h, 500 µM
Summary of the method: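 HCT116 cells with constitutive CAIX knockdown or scrambled control were seeded at 1.5×10^4 cells/well and kept 18 h at 0.2% O2. Medium was then switched to DMEM with 25 mM glucose, 4 mM glutamine and 1 mM pyruvate, 60 min before assay, in a CO2-free incubator at 37 °C. Seahorse XF96 oxygen consumption rate was read at baseline and after injection of drug or PBS vehicle. Values were normalized to BCA protein.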

MDCK [10] = test: Cytotoxicity against carbonic anhydrase 9 knockdown MDCK cells assessed as reduction in cell viability after 72 hrs under hypoxic condition by Alamar blue assay; format: cell-based; details: Canis lupus familiaris
MDCK [11] = test: Cytotoxicity against MDCK cells expressing carbonic anhydrase 9 assessed as reduction in cell viability after 72 hrs under hypoxic condition by Alamar blue assay; format: functional, cell-based; details: Canis lupus familiaris
[12] = Cytotoxicity against carbonic anhydrase 9 knockdown MDCK cells assessed as surviving fraction incubated for 24 hrs measured after 7 days under normoxic condition by methylene blue staining based clonogenic survival assay; format: cell-based, Canis lupus familiaris; details: dog, read-out: Survival
Summary of the method: (§3)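 Confluent, high-density MDCK CAIX+/CAIX− cells, to allow CAIX-dependent medium acidification. Drug or vehicle (0.5% DMSO) for 24 h under normoxia (21% O2) or hypoxia (0.2% O2). Cells then trypsinised and reseeded in triplicate at known numbers, grown 7 days. Colonies fixed and stained with 0.4% methylene blue in 70% ethanol. Surviving fraction normalised to vehicle. Three independent biological repeats.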

MDCK [13] = test: Cytotoxicity against MDCK cells expressing carbonic anhydrase 9 assessed as surviving fraction incubated for 24 hrs measured after 7 days under hypoxic condition by methylene blue staining based clonogenic survival assay; format: functional, Canis lupus familiaris; summary of the method: as §3
MDCK [14] = test: Cytotoxicity against MDCK cells expressing carbonic anhydrase 9 assessed as reduction in cell viability after 72 hrs under normoxic condition by Alamar blue assay; format: functional, cell-based; details: Canis lupus familiaris
MDCK [15] = test: Cytotoxicity against carbonic anhydrase 9 knockdown MDCK cells assessed as reduction in cell viability after 72 hrs under normoxic condition by Alamar blue assay; format: cell-based; details: Canis lupus familiaris
HCT-116 [16] = test: Effect on mitochondrial respiration in carbonic anhydrase 9 knockdown human HCT116 cells assessed as reduction in oxygen consumption rate at 2 mM […]; format: cell-based; details: hct-116, 2000 µM
HCT-116 [17] = test: Effect on mitochondrial respiration in human HCT116 cells expressing carbonic anhydrase 9 assessed as reduction in oxygen consumption rate at 2 mM […]; format: functional, cell-based
MDCK [18] = test: Cytotoxicity against MDCK cells expressing carbonic anhydrase 9 assessed as reduction in cell viability incubated for 24 hrs measured after 7 days under hypoxic condition by methylene blue staining based clonogenic survival assay; format: functional; details: Canis lupus familiaris
Summary of the method: (§4)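 Clonogenic assay: confluent, high-density MDCK CAIX+/CAIX− cells were exposed to drug for 24 h at 0.2% or 21% O2. Cells were then trypsinized and reseeded in triplicate at known numbers. Colonies grew 7 days and were fixed/stained with 0.4% methylene blue in 70% ethanol. Surviving fraction was normalized to 0.5% DMSO vehicle; three independent biological repeats.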

MDCK [19] = test: Cytotoxicity against carbonic anhydrase 9 knockdown MDCK cells assessed as reduction in cell viability incubated for 24 hrs measured after 7 days under normoxic condition by methylene blue staining based clonogenic survival assay; design: species or system Canis lupus familiaris; details: dog; summary of the method: as §4
MDCK [20] = test: Cytotoxicity against carbonic anhydrase 9 knockdown MDCK cells assessed as reduction in cell viability incubated for 24 hrs measured after 7 days under hypoxic condition by methylene blue staining based clonogenic survival assay; design: species or system Canis lupus familiaris; details: dog; summary of the method: as §4
MDCK [21] = test: Cytotoxicity against MDCK cells expressing carbonic anhydrase 9 assessed as reduction in cell viability incubated for 24 hrs measured after 7 days under normoxic condition by methylene blue staining based clonogenic survival assay; format: functional; details: Canis lupus familiaris; summary of the method: as §4
MDCK [22] = test: Cytotoxicity against carbonic anhydrase 9 knockdown MDCK cells assessed as reduction in cell viability at 500 nM pretreated for 72 hrs followed by 72 hrs incubation under normoxic condition by Alamar blue assay; format: cell-based, Canis lupus familiaris; details: dog, 0.5 µM
Summary of the method: (§5)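 MDCK cells transfected with human CAIX or scrambled vector, normoxia (21% O2, 5% CO2). ATR inhibitors in 0.5% DMSO for 72 h, medium replaced, cells grown a further 72 h. Viability from 2 h alamarBlue conversion in normoxia.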

MDCK [23] = test: Cytotoxicity against MDCK cells expressing carbonic anhydrase 9 assessed as reduction in cell viability at 500 nM after 72 hrs under anoxic condition by Alamar blue assay; format: functional, cell-based; details: Canis lupus familiaris
Summary of the method: (§6)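 MDCK CAIX+ or CAIX− cells, 24 h anoxic preincubation (≤0.02% O2, 5% CO2) in pre-equilibrated DMEM. ATR inhibitors (0.5% DMSO) applied for 72 h without irradiation, then washed off, and 72 h normoxic regrowth. Readout by 2 h alamarBlue conversion under normoxia.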

MDCK [24] = test: Cytotoxicity against MDCK cells expressing carbonic anhydrase 9 assessed as reduction in cell viability at 500 nM pretreated for 72 hrs followed by 72 hrs incubation under normoxic condition by Alamar blue assay; format: functional, cell-based; details: Canis lupus familiaris; summary of the method: as §5
MDCK [25] = test: Cytotoxicity against MDCK cells expressing carbonic anhydrase 9 assessed as reduction in cell viability at 500 nM pretreated for 1 hr followed by 2 Gy irradiation under normoxic condition by Alamar blue assay; format: functional, cell-based; details: Canis lupus familiaris
Summary of the method: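 MDCK CAIX+ cells (human CAIX transfected) under normoxia (21% O2, 5% CO2). ATR inhibitors in 0.5% DMSO added 1 h before X-irradiation with 2 Gy. Exposure 72 h total, medium replaced, then 72 h further growth. Viability by 2 h alamarBlue conversion in normoxia.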

MDCK [26] = test: Cytotoxicity against MDCK cells expressing carbonic anhydrase 9 assessed as reduction in cell viability at 500 nM pretreated for 1 hr followed by 4 Gy irradiation under anoxic condition by Alamar blue assay; format: functional, cell-based; details: Canis lupus familiaris
Summary of the method: (§7)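 MDCK cells with or without CAIX, pre-exposed 24 h to anoxia (≤0.02% O2, 5% CO2, balance N2) in pre-equilibrated DMEM. ATR inhibitors in 0.5% DMSO added 1 h before 4 Gy X-irradiation. Exposure 72 h total, medium replaced, then 72 h normoxic regrowth. Viability by 2 h alamarBlue in normoxia.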

MDCK [27] = test: Cytotoxicity against carbonic anhydrase 9 knockdown MDCK cells assessed as reduction in cell viability at 500 nM pretreated for 1 hr followed by 4 Gy irradiation under anoxic condition by Alamar blue assay; format: cell-based, Canis lupus familiaris; details: dog, 0.5 µM; summary of the method: as §7
MDCK [28] = test: Cytotoxicity against carbonic anhydrase 9 knockdown MDCK cells assessed as reduction in cell viability at 500 nM pretreated for 1 hr followed by 2 Gy irradiation under normoxic condition by Alamar blue assay; format: cell-based, Canis lupus familiaris; details: dog, 0.5 µM; summary of the method: as §1
MDCK [29] = test: Cytotoxicity against carbonic anhydrase 9 knockdown MDCK cells assessed as reduction in cell viability at 500 nM after 72 hrs under anoxic condition by Alamar blue assay; format: cell-based, Canis lupus familiaris; details: dog, 0.5 µM; summary of the method: as §6

Carbonic anhydrase 12, sequence (O43570 whole entry): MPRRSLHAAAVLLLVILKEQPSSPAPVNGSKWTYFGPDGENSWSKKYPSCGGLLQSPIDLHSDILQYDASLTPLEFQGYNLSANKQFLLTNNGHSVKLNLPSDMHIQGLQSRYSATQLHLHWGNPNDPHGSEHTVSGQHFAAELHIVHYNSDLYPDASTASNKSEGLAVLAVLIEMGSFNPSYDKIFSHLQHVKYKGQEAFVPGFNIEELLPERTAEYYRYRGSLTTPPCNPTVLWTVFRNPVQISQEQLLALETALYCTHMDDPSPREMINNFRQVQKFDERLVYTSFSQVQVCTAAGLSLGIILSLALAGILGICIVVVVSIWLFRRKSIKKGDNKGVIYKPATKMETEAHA
Carbonic anhydrase 1, sequence (P00915 whole entry): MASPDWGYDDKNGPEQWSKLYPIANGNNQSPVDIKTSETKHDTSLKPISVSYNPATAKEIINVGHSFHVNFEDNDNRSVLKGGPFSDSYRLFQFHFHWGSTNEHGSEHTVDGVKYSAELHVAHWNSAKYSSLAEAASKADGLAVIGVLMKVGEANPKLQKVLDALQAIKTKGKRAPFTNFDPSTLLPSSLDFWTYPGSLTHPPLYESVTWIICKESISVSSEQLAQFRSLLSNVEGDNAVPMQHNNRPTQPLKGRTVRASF

SMILES | Ki (Carbonic anhydrase 12) [µM] | Ki (Carbonic anhydrase 1) [µM] | Ki (Carbonic anhydrase 2) [µM] | Ki (Carbonic anhydrase 9) [µM] | IC50 (MDCK [10]) [mM] | IC50 (MDCK [11]) [mM] | IC50 (MDCK [14]) [mM] | IC50 (MDCK [15]) [µM] | also measured
CNCc1ccc(-c2cc(-c3nc(-c4ccc(S(=O)(=O)C(C)C)cc4)cnc3N)on2)cc1 [BERZOSERTIB] | > 50 | > 50 | > 50 | > 50 | – | – | – | – | Activity (MDCK [1]): Active; Activity (MDCK [2]): Non-Toxic; Activity (MDCK [3]): Toxic; Activity (MDCK [4]): Active; Activity (MDCK [5]): Toxic; Activity (MDCK [6]): Non-Toxic; Activity (MDCK [7]): Active; Activity (MDCK [8]): Active
[H]/N=C(/N)N/C(=N/[H])NCCc1ccccc1 [PHENFORMIN] | > 50 | > 50 | > 50 | > 50 | – | – | – | – | Activity (HCT-116 [9]): Toxic
Cn1nnc2c(C(=O)NOS(N)(=O)=O)ncn2c1=O | > 50 | > 50 | > 50 | > 50 | 1 | > 1 | > 1 | 719 | viability at 24 h [12]: 46.1%; Survival (MDCK [13]): 26.1%
Cl.N=C(N)NC(=N)NCCc1ccc(S(N)(=O)=O)cc1 | – | – | – | 0.0202 | – | – | – | – | Activity (HCT-116 [16]): Non-Toxic; Activity (HCT-116 [17]): inactive
Cn1nnc2c(C(N)=O)ncn2c1=O [TEMOZOLOMIDE] | > 50 | > 50 | > 50 | > 50 | 1 | > 1 | > 1 | 775 | Activity (MDCK [18]): Active; Activity (MDCK [19]): Toxic; Activity (MDCK [20]): Toxic; Activity (MDCK [21]): Active
CS(=O)(=O)c1ccc(-c2cnc(NS(N)(=O)=O)c(C(=O)Nc3ccccc3)n2)cc1 | > 50 | > 50 | > 50 | > 50 | – | – | – | – | Activity (MDCK [22]): Toxic; Activity (MDCK [23]): Active; Activity (MDCK [24]): Active; Activity (MDCK [25]): Active; Activity (MDCK [26]): Active; Activity (MDCK [27]): Non-Toxic; Activity (MDCK [28]): Non-Toxic; Activity (MDCK [29]): Toxic
